Assay results: ChEMBL document CHEMBL1132284, “Potent, orally active GPIIb/IIIa antagonists containing a nipecotic acid subunit. Structure-activity studies leading to the discovery of RWJ-53308” (J Med Chem, 1999)

Experiments:
[1] = system: Canis familiaris; assay: Inhibitory activity tested in ex vivo (canine) against ADP-induced platelet aggregation at the dose of 10 mg/kg; format: functional, Canis lupus familiaris
[2] = molecular target: Integrin alpha-IIb/beta-3 (Homo sapiens, UniProt P05106+P08514); assay: In vitro inhibition of biotinylated fibrinogen binding to immobilized fibrinogen receptor.; format: protein-complex assay
Method in brief: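 Binding of biotinylated fibrinogen to immobilized purified GPIIb/IIIa, solid phase; IC50; n = 2.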

[3] = organism: Homo sapiens; assay: In vitro inhibitory potency against human gel filtered platelet (GFP) aggregation; format: functional
Method in brief: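 Human gel-filtered platelets, aggregation induced by thrombin; IC50; n = 2.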

[4] = system: Canis familiaris; assay: Ex vivo duration of inhibition of ADP-induced canine platelet aggregation by 3 mg/kg.; format: functional, Canis lupus familiaris
Method in brief: (§1)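 Fasted mongrel dogs (8–22 kg, n = 3) given compound orally by stomach tube in 10 mL water. Citrated cephalic-vein blood drawn pre-dose and at 30, 60, 90, 120, 180, 240, 360 min. PRP adjusted to 300 000/μL with PPP, warmed 2 min at 37 °C, and aggregated with 20 μM ADP, read as light transmission. Inhibition is drug versus vehicle; duration is time at ≥50% inhibition.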

[5] = system: Canis familiaris; assay: Inhibitory activity tested in ex vivo (canine) against ADP-induced platelet aggregation at the dose of 1 mg/kg; format: functional, Canis lupus familiaris; method in brief: as §1

Chain of Integrin alpha-IIb/beta-3 (P05106 27-788 limits assumed): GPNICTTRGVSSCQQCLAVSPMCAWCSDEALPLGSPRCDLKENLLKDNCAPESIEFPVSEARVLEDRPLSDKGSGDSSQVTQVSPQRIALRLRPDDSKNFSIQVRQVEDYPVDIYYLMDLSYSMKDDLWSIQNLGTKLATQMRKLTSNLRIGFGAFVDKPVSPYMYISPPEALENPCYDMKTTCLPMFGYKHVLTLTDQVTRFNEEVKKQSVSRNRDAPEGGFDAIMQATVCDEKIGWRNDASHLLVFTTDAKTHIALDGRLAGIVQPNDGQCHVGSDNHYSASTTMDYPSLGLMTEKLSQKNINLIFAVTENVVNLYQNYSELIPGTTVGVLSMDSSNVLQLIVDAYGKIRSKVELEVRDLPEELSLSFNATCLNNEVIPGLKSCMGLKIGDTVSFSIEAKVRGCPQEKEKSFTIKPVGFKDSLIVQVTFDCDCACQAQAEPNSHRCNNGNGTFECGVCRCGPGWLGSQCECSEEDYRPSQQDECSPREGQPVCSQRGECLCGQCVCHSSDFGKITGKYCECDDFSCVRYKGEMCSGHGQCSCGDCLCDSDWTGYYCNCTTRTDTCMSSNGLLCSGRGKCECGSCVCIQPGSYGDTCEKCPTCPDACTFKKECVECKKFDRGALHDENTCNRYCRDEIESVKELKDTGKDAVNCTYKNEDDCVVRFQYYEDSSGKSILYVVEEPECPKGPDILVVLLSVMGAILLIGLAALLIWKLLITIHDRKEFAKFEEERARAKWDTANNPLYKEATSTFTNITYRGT
Chain of Integrin alpha-IIb/beta-3 (P08514 32-887 limits assumed): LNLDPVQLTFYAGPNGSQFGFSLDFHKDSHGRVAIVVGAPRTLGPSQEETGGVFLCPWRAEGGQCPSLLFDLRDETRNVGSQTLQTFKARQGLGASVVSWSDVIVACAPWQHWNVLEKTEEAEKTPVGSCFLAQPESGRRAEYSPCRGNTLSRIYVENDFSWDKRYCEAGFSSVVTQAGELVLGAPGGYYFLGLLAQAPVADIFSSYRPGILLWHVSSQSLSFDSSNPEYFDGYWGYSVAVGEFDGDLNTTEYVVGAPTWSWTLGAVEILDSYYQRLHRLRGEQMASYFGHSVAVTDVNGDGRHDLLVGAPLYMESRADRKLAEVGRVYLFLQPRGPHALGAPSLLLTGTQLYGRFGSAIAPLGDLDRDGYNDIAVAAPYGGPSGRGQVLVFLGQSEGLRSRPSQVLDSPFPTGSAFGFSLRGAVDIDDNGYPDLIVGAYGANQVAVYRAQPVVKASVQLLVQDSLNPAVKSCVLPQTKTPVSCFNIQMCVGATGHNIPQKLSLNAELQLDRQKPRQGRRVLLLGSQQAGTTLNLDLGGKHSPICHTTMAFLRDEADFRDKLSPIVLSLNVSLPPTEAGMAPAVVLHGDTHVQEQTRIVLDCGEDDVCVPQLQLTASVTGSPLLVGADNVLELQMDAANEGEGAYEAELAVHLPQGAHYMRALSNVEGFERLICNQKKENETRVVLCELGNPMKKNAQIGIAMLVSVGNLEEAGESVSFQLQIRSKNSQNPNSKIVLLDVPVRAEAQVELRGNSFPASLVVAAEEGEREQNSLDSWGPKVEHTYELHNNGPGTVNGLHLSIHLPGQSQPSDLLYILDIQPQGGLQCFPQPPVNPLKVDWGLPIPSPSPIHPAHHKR
Chain of Integrin alpha-IIb/beta-3 (P08514 891-1039 limits assumed): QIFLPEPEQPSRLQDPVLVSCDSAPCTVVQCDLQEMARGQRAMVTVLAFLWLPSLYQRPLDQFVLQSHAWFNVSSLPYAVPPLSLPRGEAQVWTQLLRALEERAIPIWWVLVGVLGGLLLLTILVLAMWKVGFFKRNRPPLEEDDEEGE

| Structure (SMILES) | IC50 [2] [nM] | IC50 ([3]; Homo sapiens) [nM] | Duration [4] [min] | also measured |
| --- | --- | --- | --- | --- |
| CN1CCC(CCC(=O)N2CCC[C@@H](C(=O)N[C@H](CC(=O)O)c3ccc4c(c3)OCO4)C2)CC1 | 0.24 | 840 |  | Duration [1]: 120 min |
| O=C(O)C[C@@H](NC(=O)[C@@H]1CCCN(C(=O)CCC2CCNCC2)C1)c1ccc(Cl)s1 | 0.1 | 40 |  |  |
| O=C(O)C[C@H](NC(=O)[C@@H]1CCN(C(=O)/C=C/C2CCNCC2)C1)c1cccnc1 | 0.58 | 140 | 360 |  |
| O=C(O)CC(NC(=O)C1CCCN(C(=O)CCC2CCNCC2)C1)c1cncc(-c2ccccc2)c1 (centres undefined) | 1.8 |  |  |  |
| COc1ccccc1-c1cncc(C(CC(=O)O)NC(=O)C2CCCN(C(=O)CCC3CCNCC3)C2)c1 (centres undefined) | 12 |  |  |  |
| O=C(O)CC(NC(=O)C1CCCN(C(=O)CCC2CCNCC2)C1)c1cncc(-c2cc3ccccc3o2)c1 (centres undefined) | 36 |  |  |  |
| O=C(O)C[C@@H](NC(=O)[C@@H]1CCCN(C(=O)CCC2CCNCC2)C1)c1cccnc1 | 0.36 | 60 | 360 |  |
| O=C(O)C[C@H](NC(=O)[C@H]1CN(C(=O)CCC2CCNCC2)CCN1)c1cccnc1 | 1.7 | 600 |  |  |
| O=C(O)C[C@H](NC(=O)[C@@H]1CCCN(C(=O)/C=C/C2CCNCC2)C1)c1cccnc1 | 0.81 | 160 | 210 |  |
| CCOC(=O)C[C@@H](NC(=O)[C@@H]1CCCN(C(=O)CCC2CCNCC2)C1)c1ccc2c(c1)OCO2 | 48 | 36000 | <30 |  |
| O=C(O)C[C@@H](NC(=O)[C@@H]1CCCN(C(=O)CCC2CCNCC2)C1)c1ncc(C(F)(F)F)cc1Cl | 66.8 | 11800 | 30 |  |
| O=C(O)CC(NC(=O)C1CCCN(C(=O)CCC2CCNCC2)C1)c1cncc(-c2cccc3ccccc23)c1 (centres undefined) | 26 |  |  |  |
| N=CN1CCC(CCC(=O)N2CCC[C@@H](C(=O)N[C@@H](CC(=O)O)c3cccnc3)C2)CC1 | 0.75 | 350 | 90 |  |
| O=C(O)C[C@H](NC(=O)[C@@H]1CCCN(C(=O)CCC2CCNCC2)C1)c1cncc(-c2ccccc2)c1 | 0.52 | 70 |  |  |
| COc1ccc(-c2cncc(C(CC(=O)O)NC(=O)C3CCCN(C(=O)CCC4CCNCC4)C3)c2)cc1 (centres undefined) | 11 |  |  |  |
| O=C(O)C[C@H](NC(=O)[C@@H]1CCCN(C(=O)CCC2CCNCC2)C1)c1ccc(-c2ccsc2)nc1 | 0.37 | 200 | 150 |  |
| O=C(O)C[C@@H](NC(=O)[C@@H]1CCCN(C(=O)CCC2CCNCC2)C1)c1ccc2c(c1)OCO2 | 0.5 | 20 | 180 |  |
| O=C(O)C(O)CNC(=O)[C@@H]1CCCN(C(=O)CCC2CCNCC2)C1 (some centres undefined) | 3.5 | 1600 |  |  |
| Nc1cccc(-c2cncc(C(CC(=O)O)NC(=O)C3CCCN(C(=O)CCC4CCNCC4)C3)c2)c1 (centres undefined) | 3.6 |  |  |  |
| O=C(O)CC(NC(=O)C1CCCN(C(=O)CCC2CCNCC2)C1)c1cncc(-c2ccc(Cl)s2)c1 (centres undefined) | 57 |  |  |  |
| O=C(O)CC(NC(=O)C1CCCN(C(=O)CCC2CCNCC2)C1)c1cncc(Br)c1 (centres undefined) | 3 |  |  |  |
| C#Cc1cncc([C@H](CC(=O)O)NC(=O)[C@@H]2CCCN(C(=O)CCC3CCNCC3)C2)c1 | 0.24 | 30 |  |  |
| O=C(O)C[C@@H](NC(=O)[C@@H]1CCCN(C(=O)CCC2CCNCC2)C1)c1cccs1 | 0.1 | 90 |  |  |
| O=C(O)C[C@H](NC(=O)[C@@H]1CCCN(C(=O)CCC2CCNCC2)C1)c1cncc(CCc2ccccc2)c1 | 0.66 | 30 | 180 |  |
| O=C(O)C[C@H](NC(=O)[C@@H]1CCCN(C(=O)CCC2CCNCC2)C1)c1cncc(C#Cc2ccccc2)c1 | 0.85 | 40 |  | Duration [5]: <30 min |
| CC(C)(C)C#C[C@H](CC(=O)O)NC(=O)[C@@H]1CCCN(C(=O)CCC2CCNCC2)C1 | 5.6 | 31000 |  |  |
| O=C(O)CCNC(=O)[C@@H]1CCCN(C(=O)CCC2CCNCC2)C1 | 4.8 | 270 | 120 |  |
| O=C(O)C[C@@H](NC(=O)[C@@H]1CCCN(C(=O)CCC2CCNCC2)C1)c1cnc2ccccc2c1 (stereo in doubt; 33) | 0.18 |  |  |  |
| O=C(O)C[C@@H](NC(=O)[C@@H]1CCCN(C(=O)CCC2CCNCC2)C1)c1cnc2ccccc2c1 (stereo in doubt; 34) | 0.37 |  |  | IC50 [3]: 1200 nM |
| C#C[C@H](CC(=O)OCC)NC(=O)CCC(=O)Nc1ccc(C(=N)N)cc1 [XEMILOFIBAN] | 2 | 300 | >180 |  |

The remaining compounds from weak to strong by IC50 [2], led by results:

| IC50 [2] [nM] | IC50 ([3]; Homo sapiens) [nM] | Structure (SMILES) | Duration [4] [min] | also measured |
| --- | --- | --- | --- | --- |
| 57 |  | O=C(O)CC(NC(=O)C1CCCN(C(=O)CCC2CCNCC2)C1)c1cncc(-c2ccc3ccccc3c2)c1 (centres undefined) |  |  |
| 42 |  | CC(C)(C)C#C[C@@H](CC(=O)O)NC(=O)[C@@H]1CCCN(C(=O)CCC2CCNCC2)C1 |  |  |
| 24 |  | Cc1ccc(-c2cncc(C(CC(=O)O)NC(=O)C3CCCN(C(=O)CCC4CCNCC4)C3)c2)cc1 (centres undefined) |  |  |
| 17.9 | 210 | O=C(N[C@H](Cc1ccccc1)[C@@H](O)C(=O)O)[C@@H]1CCCN(C(=O)CCC2CCNCC2)C1 |  |  |
| 14 |  | O=C(O)CC(NC(=O)C1CCCN(C(=O)CCC2CCNCC2)C1)c1cncc(-c2cccc([N+](=O)[O-])c2)c1 (centres undefined) |  |  |
| 13.5 | 8000 | C[C@H](CC(=O)O)NC(=O)[C@@H]1CCCN(C(=O)CCC2CCNCC2)C1 |  |  |
| 11 |  | COc1cccc(-c2cncc(C(CC(=O)O)NC(=O)C3CCCN(C(=O)CCC4CCNCC4)C3)c2)c1 (centres undefined) |  |  |
| 7.2 | 41000 | COC(=O)C[C@H](NC(=O)[C@@H]1CCCN(C(=O)CCC2CCNCC2)C1)c1cccnc1 | 60 |  |
| 3.8 | 2200 | O=C(C[C@H](NC(=O)[C@@H]1CCCN(C(=O)CCC2CCNCC2)C1)c1cccnc1)OCCC1CCCCC1 | 120 |  |
| 3.8 | 90 | COc1ncc([C@H](CC(=O)O)NC(=O)[C@@H]2CCCN(C(=O)CCC3CCNCC3)C2)cc1Cl | 30 |  |
| 3 |  | O=C(O)CC(NC(=O)C1CCCN(C(=O)CCC2CCNCC2)C1)c1cccnc1 (centres undefined) |  |  |
| 2 |  | O=C(O)CC(NC(=O)C1CCCN(C(=O)CCC2CCNCC2)C1)c1cncc(-c2ccsc2)c1 (centres undefined) |  |  |
| 1.5 |  | O=C(O)CC(NC(=O)C1CCCN(C(=O)CCC2CCNCC2)C1)c1cncc(-c2cccs2)c1 (centres undefined) |  |  |
| 0.37 | 970 | O=C(O)C[C@@H](Cc1ccccc1)NC(=O)[C@@H]1CCCN(C(=O)CCC2CCNCC2)C1 |  |  |
| 0.34 | 220 | O=C(O)C[C@H](NC(=O)[C@@H]1CCCN(C(=O)CCC2CCNCC2)C1)c1cnc(Cl)c(Cl)c1 | 150 |  |
| 0.29 | 3500 | O=C(O)C[C@@H](C#Cc1ccccc1)NC(=O)[C@@H]1CCCN(C(=O)CCC2CCNCC2)C1 |  |  |
| 0.22 | 80 | O=C(O)C[C@H](C#Cc1ccccc1)NC(=O)[C@@H]1CCCN(C(=O)CCC2CCNCC2)C1 |  | Duration [5]: <30 min |
| 0.21 | 20 | O=C(O)C[C@H](NC(=O)[C@@H]1CCCN(C(=O)CCC2CCNCC2)C1)c1cncc(Br)c1 | 180 |  |
| 0.14 | 20 | O=C(O)C[C@H](NC(=O)[C@@H]1CCCN(C(=O)CCC2CCNCC2)C1)c1ccc(Cl)nc1 | 210 |  |
| 0.13 | 30 | Cc1ccc([C@H](CC(=O)O)NC(=O)[C@@H]2CCCN(C(=O)CCC3CCNCC3)C2)cn1 | 210 |  |
